# Measured values reported in publication PMC12541583 (Acta Pharmaceutica Sinica. B, 2025).
# pIC50: −log10 of the molar value.
# Experiments:
# MDR1 (P-gp) = MDR1 (P-gp) (Homo sapiens, UniProt P08183); assay: In vitro Pg-P efflux assay; type: in vitro ADME; details: not told
# CYP2D6 = CYP2D6 (Homo sapiens, UniProt P10635); assay: CYP interactions, CYP2D6; type: in vitro ADME
# [1] = biological target: human ether-a-go-go-related gene (hERG) channel (Homo sapiens, UniProt Q12809); assay: In vitro hERG channel safety
# Chain of human ether-a-go-go-related gene (hERG) channel (Q12809 whole entry): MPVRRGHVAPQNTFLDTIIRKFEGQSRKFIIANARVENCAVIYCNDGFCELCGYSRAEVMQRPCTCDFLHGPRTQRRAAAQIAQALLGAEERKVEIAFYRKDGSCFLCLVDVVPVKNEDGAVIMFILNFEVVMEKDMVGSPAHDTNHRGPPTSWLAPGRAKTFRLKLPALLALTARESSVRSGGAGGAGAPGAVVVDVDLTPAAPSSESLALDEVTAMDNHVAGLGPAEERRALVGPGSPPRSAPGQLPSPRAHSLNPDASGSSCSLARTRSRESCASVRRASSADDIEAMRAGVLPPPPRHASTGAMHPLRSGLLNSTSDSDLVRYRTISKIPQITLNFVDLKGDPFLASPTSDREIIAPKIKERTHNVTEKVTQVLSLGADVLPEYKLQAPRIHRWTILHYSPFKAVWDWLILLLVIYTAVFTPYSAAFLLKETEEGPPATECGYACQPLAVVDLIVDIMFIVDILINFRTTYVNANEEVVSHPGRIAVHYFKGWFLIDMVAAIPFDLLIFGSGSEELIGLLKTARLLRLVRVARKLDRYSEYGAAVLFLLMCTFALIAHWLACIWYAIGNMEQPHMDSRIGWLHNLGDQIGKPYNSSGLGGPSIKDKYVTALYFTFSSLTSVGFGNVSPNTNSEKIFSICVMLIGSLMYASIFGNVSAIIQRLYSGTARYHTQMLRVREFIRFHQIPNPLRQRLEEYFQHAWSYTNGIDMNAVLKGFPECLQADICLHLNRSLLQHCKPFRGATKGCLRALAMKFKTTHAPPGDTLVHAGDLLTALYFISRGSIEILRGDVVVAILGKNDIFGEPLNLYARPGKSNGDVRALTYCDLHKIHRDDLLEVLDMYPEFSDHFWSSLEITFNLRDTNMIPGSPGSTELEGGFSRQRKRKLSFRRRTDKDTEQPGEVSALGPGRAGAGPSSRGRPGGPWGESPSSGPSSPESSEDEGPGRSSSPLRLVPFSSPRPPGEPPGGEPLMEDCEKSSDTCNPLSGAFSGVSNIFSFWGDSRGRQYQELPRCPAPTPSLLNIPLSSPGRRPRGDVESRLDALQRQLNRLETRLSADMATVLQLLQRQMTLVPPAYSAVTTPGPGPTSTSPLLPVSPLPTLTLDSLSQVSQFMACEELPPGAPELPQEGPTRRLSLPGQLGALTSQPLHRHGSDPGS
# CYP2C9 = CYP2C9 (Homo sapiens, UniProt P11712); assay: CYP interactions, CYP2C9; type: in vitro ADME
# Chain of CYP2C9 (P11712 whole entry, species assumed): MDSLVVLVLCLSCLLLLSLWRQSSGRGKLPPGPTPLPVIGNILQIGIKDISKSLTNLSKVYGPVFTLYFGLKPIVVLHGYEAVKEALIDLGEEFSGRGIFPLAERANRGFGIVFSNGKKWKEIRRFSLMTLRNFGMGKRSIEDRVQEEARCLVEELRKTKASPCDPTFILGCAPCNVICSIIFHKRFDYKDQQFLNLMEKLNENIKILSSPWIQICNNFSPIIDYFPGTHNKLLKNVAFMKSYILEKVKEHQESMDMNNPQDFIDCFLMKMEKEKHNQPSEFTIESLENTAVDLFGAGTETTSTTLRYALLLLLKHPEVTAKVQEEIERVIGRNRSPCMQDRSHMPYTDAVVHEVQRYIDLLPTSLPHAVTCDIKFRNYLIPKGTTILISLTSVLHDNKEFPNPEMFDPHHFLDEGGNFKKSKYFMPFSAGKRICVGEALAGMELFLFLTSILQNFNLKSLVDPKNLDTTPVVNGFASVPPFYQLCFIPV
# PARP1 [2] = biological target: PARP1 (Macaca mulatta, UniProt H9FQ77); assay: NHP PET imaging of [18F]AZD9574, baseline and blocking; type: in vivo, rhesus monkeys
# Chain of PARP1 (Macaca mulatta, UniProt H9FQ77) (H9FQ77 1-1014): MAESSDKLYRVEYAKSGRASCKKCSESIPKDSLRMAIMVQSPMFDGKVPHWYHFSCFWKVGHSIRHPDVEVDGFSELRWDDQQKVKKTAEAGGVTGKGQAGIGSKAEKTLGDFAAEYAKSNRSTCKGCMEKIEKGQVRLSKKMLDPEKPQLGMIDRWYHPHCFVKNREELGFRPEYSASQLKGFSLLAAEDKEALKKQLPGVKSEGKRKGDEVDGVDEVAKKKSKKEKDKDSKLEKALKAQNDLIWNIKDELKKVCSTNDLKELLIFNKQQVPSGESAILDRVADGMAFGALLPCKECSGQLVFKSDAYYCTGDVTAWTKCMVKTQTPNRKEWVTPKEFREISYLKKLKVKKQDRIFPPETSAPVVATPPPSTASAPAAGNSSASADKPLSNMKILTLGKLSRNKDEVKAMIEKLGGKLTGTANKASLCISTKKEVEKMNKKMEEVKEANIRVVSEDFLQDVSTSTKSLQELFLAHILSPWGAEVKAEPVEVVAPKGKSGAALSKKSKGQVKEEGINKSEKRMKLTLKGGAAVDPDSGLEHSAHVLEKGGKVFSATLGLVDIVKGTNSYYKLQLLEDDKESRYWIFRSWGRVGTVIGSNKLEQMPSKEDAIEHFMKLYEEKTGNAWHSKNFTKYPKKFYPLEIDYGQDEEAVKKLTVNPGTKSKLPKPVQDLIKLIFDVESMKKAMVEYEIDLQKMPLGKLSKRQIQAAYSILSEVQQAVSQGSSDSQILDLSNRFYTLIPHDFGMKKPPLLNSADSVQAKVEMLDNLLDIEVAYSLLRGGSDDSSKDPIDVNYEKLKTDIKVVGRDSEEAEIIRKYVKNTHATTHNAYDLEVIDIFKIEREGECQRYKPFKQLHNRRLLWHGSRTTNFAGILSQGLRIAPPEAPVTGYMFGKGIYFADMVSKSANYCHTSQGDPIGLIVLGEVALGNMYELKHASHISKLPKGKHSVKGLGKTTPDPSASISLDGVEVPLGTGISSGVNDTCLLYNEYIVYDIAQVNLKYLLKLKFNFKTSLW
# Procedure, shortened: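 An iv bolus of tracer (4.05 ± 0.54 mCi) was followed by 90 min dynamic 3D PET acquisition in 36 frames. ROIs were drawn on co-registered T1-weighted MRI. Regional SUV time–activity curves were generated; baseline scans n = 2 animals.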
# CYP1A2 = biological target: T1, CYP1A2 (Homo sapiens, UniProt P05177); assay: CYP interactions, CYP1A2; type: in vitro ADME
# T1 sequence (P05177 1-516): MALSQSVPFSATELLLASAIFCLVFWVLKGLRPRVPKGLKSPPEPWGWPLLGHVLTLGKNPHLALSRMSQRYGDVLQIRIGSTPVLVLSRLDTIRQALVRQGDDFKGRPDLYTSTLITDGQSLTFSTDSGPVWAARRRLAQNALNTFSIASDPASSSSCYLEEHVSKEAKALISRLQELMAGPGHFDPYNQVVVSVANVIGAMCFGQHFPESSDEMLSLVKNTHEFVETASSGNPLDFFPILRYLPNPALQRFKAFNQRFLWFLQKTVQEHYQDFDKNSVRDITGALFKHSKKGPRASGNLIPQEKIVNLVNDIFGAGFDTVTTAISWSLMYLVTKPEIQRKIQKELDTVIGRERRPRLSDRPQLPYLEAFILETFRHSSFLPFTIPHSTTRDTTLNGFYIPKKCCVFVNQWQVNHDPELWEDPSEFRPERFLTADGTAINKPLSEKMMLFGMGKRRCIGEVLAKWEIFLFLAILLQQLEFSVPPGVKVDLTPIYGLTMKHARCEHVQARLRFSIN
# CYP3A4 = CYP3A4 (Homo sapiens, UniProt P08684); assay: CYP interactions, CYP3A4; type: in vitro ADME
# Chain of CYP3A4 (P08684 whole entry, species assumed): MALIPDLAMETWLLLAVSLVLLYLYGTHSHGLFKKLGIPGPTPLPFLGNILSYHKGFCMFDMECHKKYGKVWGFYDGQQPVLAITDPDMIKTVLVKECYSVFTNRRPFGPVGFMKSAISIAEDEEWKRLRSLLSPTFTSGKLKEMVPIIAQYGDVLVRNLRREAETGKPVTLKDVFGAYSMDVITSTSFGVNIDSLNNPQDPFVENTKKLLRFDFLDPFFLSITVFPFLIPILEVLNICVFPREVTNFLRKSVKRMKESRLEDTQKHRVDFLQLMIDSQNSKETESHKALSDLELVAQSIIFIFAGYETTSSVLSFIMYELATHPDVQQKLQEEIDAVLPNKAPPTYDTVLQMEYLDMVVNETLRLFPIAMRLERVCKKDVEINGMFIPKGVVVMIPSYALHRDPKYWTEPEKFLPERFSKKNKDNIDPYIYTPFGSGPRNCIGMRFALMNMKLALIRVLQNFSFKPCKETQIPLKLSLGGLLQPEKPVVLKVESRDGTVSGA
# PARP1 [3] = assay: In vitro autoradiography of [18F]AZD9574 on NHP cerebellum brain sections; type: binding; details: blocker 10 μmol/L
# Procedure, shortened: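 Rat and NHP brain sections were pre-incubated 10 min at ambient temperature in 50 mmol/L Tris–HCl with 0.1% BSA. They were then incubated 1 h with radioligand (~4 μCi/mL, ~4 nmol/L), with blockers at 10 μmol/L added beforehand. Sections were rinsed twice for 2 min in ice-cold buffer with ethanol, dipped in cold water, air-dried and exposed to imaging plates overnight. ROI radioactivity was taken as % of control; mean ± SD, n = 3.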
# CYP19A = biological target: T2, CYP19A (Homo sapiens, UniProt P11511); assay: CYP interactions, CYP19A; type: in vitro ADME
# T2 sequence (P11511 1-503): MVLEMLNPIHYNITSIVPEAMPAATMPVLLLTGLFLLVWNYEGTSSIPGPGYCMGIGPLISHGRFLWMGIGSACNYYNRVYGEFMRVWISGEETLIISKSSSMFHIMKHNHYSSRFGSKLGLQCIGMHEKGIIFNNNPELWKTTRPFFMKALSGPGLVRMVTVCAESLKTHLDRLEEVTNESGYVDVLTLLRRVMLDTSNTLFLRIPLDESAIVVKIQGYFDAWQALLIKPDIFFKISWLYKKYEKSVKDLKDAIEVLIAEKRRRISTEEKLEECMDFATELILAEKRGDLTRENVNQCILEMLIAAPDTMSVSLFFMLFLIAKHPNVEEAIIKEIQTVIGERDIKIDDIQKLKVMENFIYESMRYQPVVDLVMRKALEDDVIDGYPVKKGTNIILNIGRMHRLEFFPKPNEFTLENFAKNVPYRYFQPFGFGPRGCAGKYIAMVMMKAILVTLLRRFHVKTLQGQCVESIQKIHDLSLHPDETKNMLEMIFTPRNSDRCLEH
# HepG2 cells = assay: CellTiter-Glo luminescent cell viability assay in HepG2 cells; type: cell-based; details: Homo sapiens, HepG2, read-out: HepG2 IC50
# CYP2C19 = CYP2C19 (Homo sapiens, UniProt P33261); assay: CYP interactions, CYP2C19; type: in vitro ADME
# Chain of CYP2C19 (P33261 whole entry, species assumed): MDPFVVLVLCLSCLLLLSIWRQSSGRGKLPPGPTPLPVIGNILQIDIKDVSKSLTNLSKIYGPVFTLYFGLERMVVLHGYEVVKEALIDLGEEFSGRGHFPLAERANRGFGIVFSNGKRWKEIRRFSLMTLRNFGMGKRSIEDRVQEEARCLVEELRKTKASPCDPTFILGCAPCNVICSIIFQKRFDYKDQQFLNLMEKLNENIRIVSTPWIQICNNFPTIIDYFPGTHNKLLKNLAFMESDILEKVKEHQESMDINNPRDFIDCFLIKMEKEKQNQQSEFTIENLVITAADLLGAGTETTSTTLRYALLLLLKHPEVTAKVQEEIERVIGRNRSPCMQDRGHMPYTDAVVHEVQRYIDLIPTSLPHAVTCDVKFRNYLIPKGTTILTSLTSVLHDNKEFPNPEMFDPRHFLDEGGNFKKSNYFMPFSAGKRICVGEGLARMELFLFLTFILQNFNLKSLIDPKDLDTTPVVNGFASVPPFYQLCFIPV
# PARP1 [4] = biological target: PARP1 (Rattus norvegicus, UniProt P27008); assay: In vitro autoradiography of [18F]AZD9574 on rat brain sections; type: binding; details: blocker 10 μmol/L
# Chain of PARP1 (Rattus norvegicus, UniProt P27008) (P27008 whole entry): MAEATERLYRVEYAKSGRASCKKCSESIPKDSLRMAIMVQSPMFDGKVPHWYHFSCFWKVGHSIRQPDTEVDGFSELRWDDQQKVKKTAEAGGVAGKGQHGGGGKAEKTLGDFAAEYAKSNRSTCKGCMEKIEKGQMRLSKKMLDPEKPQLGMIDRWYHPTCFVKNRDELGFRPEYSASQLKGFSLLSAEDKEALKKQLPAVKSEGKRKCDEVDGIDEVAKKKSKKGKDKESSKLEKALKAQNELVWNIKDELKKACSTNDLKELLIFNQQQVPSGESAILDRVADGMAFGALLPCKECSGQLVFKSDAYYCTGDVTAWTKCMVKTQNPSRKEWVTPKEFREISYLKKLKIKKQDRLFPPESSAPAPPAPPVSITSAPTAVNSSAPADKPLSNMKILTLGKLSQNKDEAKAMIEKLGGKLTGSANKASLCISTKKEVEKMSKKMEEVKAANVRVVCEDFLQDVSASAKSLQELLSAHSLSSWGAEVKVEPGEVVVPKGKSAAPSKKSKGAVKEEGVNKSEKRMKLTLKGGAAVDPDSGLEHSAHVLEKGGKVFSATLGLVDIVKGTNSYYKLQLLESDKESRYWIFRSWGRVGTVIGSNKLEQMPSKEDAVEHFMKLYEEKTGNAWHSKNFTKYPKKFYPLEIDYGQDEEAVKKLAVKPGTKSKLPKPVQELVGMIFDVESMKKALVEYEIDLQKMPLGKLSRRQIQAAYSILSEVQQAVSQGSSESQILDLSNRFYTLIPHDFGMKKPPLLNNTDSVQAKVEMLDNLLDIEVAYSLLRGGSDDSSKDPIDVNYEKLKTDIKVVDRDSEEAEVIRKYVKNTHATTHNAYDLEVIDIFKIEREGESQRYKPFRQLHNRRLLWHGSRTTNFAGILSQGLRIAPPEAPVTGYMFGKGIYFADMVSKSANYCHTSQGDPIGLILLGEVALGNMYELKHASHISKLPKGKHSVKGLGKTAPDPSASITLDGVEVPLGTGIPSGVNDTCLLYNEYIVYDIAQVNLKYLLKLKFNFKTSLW
# PC3 cell lines = assay: In vitro cellular uptake and blocking of [18F]AZD9574 in PC3 cells; type: cell-based; details: blocker 1 μmol/L
# Procedure, shortened: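 PC3 cells were grown in F-12K with 10% FBS and 1% penicillin–streptomycin at 37 °C, 5% CO2, and seeded at 1×10^5 cells/well 24 h before use. After two PBS rinses, 1 μCi/well tracer plus blocking agent was added in serum-free medium for 60 min at 37 °C. Cells were rinsed twice with cold PBS, lysed in 0.1 mol/L NaOH and counted in a gamma counter.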
smiles,measurement,setting,value
"CNC(=O)c1ccc(N2CCN(Cc3ccc4nc(C)c(=O)[nH]c4c3F)CC2)c(F)n1 [compound 5, 6-fluoro-5-(4-((5-fluoro-2-methyl-3-oxo-3,4-dihydroquinoxalin-6-yl)methyl)piperazin-1-yl)-N-methylpicolinamide]",Papp A→B,MDR1 (P-gp),42.5 ×10⁻⁶ cm/s
same,pIC50,CYP2D6,< 5.30
same,pIC50,[1],< 4.00
same,pIC50,CYP2C9,< 5.30
same,reduction of [18F]AZD9574 radioactivity accumulation in the cerebellum (area under curve 60-90 min),PARP1 [2]; pretreatment 0.05 mg/kg,37.7%
same,reduction of [18F]AZD9574 radioactivity accumulation in the cerebellum (area under curve 60-90 min),PARP1 [2]; pretreatment 0.5 mg/kg,63.4%
same,pIC50,CYP1A2,< 5.30
same,pIC50,CYP3A4,< 5.30
same,effect on [18F]AZD9574 uptake in the cerebellum,PARP1 [3],substantial uptake reduction
same,pIC50,CYP19A,< 5.30
same,pIC50,HepG2 cells,< 4.00
same,pIC50,CYP2C19,< 5.30
C[C@]12CCCN1CC1=NNC(=O)c3cc(F)cc4[nH]c2c1c34 [pamiparib],reduction of [18F]AZD9574 radioactivity accumulation in all brain regions,PARP1 [4],greater than 85%
COC1CCN(C(=O)c2cc(Cc3n[nH]c(=O)c4ccccc34)ccc2F)CC1 [AZD2461],reduction of [18F]AZD9574 radioactivity accumulation in all brain regions,PARP1 [4],greater than 85%
C[C@]1(c2nc3c(C(N)=O)cccc3[nH]2)CCCN1 [veliparib],reduction of [18F]AZD9574 radioactivity accumulation in all brain regions,PARP1 [4],greater than 85%
"O=C(c1cc(Cc2n[nH]c(=O)c3ccccc23)ccc1F)N1CCN(C(=O)C2CC2)CC1 [olaparib, reference compound]",effect on [18F]AZD9574 uptake in the cerebellum,PARP1 [3],substantial uptake reduction
same,effect on [18F]AZD9574 uptake,PC3 cell lines,significantly attenuated
CNCc1ccc(-c2[nH]c3cc(F)cc4c3c2CCNC4=O)cc1 [rucaparib],reduction of [18F]AZD9574 radioactivity accumulation in all brain regions,PARP1 [4],greater than 85%
